Converted amounts (≈) assume the structure as drawn.
System: Bacteroides caccae
Assay: Antimicrobial activity against Bacteroides caccae after 48 hrs by agar dilution method
Format: functional
Method in brief: (§1)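 MICs on clinical anaerobe isolates by the CLSI agar dilution method. Inoculum of 10^5 CFU applied with a Steers replicator. Plates incubated 48 h at 37°C in an anaerobic chamber.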

| Structure (SMILES) | MIC50 | MIC90 |
| --- | --- | --- |
| Cc1ncc([N+](=O)[O-])n1CCO [METRONIDAZOLE] | 2 µg/mL (≈ 11.7 µM) | 2 µg/mL (≈ 11.7 µM) |

System: Parabacteroides distasonis
Assay: Antimicrobial activity against Bacteroides distasonis after 48 hrs by agar dilution method
Format: functional
Method in brief: as §1

| Structure (SMILES) | MIC50 | MIC90 |
| --- | --- | --- |
| Cc1ncc([N+](=O)[O-])n1CCO [METRONIDAZOLE] | 2 µg/mL (≈ 11.7 µM) | 2 µg/mL (≈ 11.7 µM) |

System: Phocaeicola vulgatus
Assay: Antimicrobial activity against Bacteroides vulgatus after 48 hrs by agar dilution method
Format: functional
Method in brief: as §1

| Structure (SMILES) | MIC50 | MIC90 |
| --- | --- | --- |
| Cc1ncc([N+](=O)[O-])n1CCO [METRONIDAZOLE] | 2 µg/mL (≈ 11.7 µM) | 2 µg/mL (≈ 11.7 µM) |

System: Bacteroides ovatus
Assay: Antimicrobial activity against Bacteroides ovatus after 48 hrs by agar dilution method
Format: functional
Method in brief: as §1

| Structure (SMILES) | MIC50 | MIC90 |
| --- | --- | --- |
| Cc1ncc([N+](=O)[O-])n1CCO [METRONIDAZOLE] | 2 µg/mL (≈ 11.7 µM) | 2 µg/mL (≈ 11.7 µM) |

System: Bacteroides fragilis
Assay: Antimicrobial activity against Bacteroides fragilis assessed as percent resistant isolates after 48 hrs by agar dilution method
Format: functional
Method in brief: (§2)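 CLSI agar dilution on recent Korean clinical anaerobe isolates. Inoculum 10^5 CFU per spot by replicator. Plates incubated in an anaerobic chamber at 37°C for 48 h. For piperacillin plus tazobactam, tazobactam was held constant at 4 μg/ml. Resistance and susceptibility rates derived from MICs.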

| Structure (SMILES) | Activity |
| --- | --- |
| Cc1ncc([N+](=O)[O-])n1CCO [METRONIDAZOLE] | 0% |

System: Bacteroides thetaiotaomicron
Assay: Antimicrobial activity against Bacteroides thetaiotaomicron assessed as percent susceptible isolates after 48 hrs by agar dilution method
Format: functional

| Structure (SMILES) | Activity |
| --- | --- |
| Cc1ncc([N+](=O)[O-])n1CCO [METRONIDAZOLE] | 100% |

System: Bacteroides caccae
Assay: Antimicrobial activity against Bacteroides caccae assessed as percent susceptible isolates after 48 hrs by agar dilution method
Format: functional

| Structure (SMILES) | Activity |
| --- | --- |
| Cc1ncc([N+](=O)[O-])n1CCO [METRONIDAZOLE] | 100% |

System: Phocaeicola vulgatus
Assay: Antimicrobial activity against Bacteroides vulgatus assessed as percent susceptible isolates after 48 hrs by agar dilution method
Format: functional

| Structure (SMILES) | Activity |
| --- | --- |
| Cc1ncc([N+](=O)[O-])n1CCO [METRONIDAZOLE] | 100% |

System: Prevotella intermedia
Assay: Antimicrobial activity against Prevotella intermedia after 48 hrs by agar dilution method
Format: functional
Method in brief: (§3)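 CLSI agar dilution (M11-A7); inoculum 10^5 CFU applied by replicator; plates incubated anaerobically 48 h at 37°C. For piperacillin-tazobactam, tazobactam held constant at 4 μg/ml.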

| Structure (SMILES) | MIC | MIC50 | MIC90 |
| --- | --- | --- | --- |
| Cc1ncc([N+](=O)[O-])n1CCO [METRONIDAZOLE] | 0.5 µg/mL (≈ 2.92 µM) | 0.5 µg/mL (≈ 2.92 µM) | 2 µg/mL (≈ 11.7 µM) |

System: Prevotella bivia
Assay: Antimicrobial activity against Prevotella bivia after 48 hrs by agar dilution method
Format: functional
Method in brief: as §3

| Structure (SMILES) | MIC50 | MIC90 |
| --- | --- | --- |
| Cc1ncc([N+](=O)[O-])n1CCO [METRONIDAZOLE] | 4 µg/mL (≈ 23.4 µM) | 8 µg/mL (≈ 46.7 µM) |

System: Prevotella intermedia
Assay: Antimicrobial activity against Prevotella intermedia assessed as percent susceptible isolates after 48 hrs by agar dilution method
Format: functional
Method in brief: as §3

| Structure (SMILES) | Activity |
| --- | --- |
| Cc1ncc([N+](=O)[O-])n1CCO [METRONIDAZOLE] | 100% |

System: Prevotella bivia
Assay: Antimicrobial activity against Prevotella bivia assessed as percent susceptible isolates after 48 hrs by agar dilution method
Format: functional
Method in brief: as §3

| Structure (SMILES) | Activity |
| --- | --- |
| Cc1ncc([N+](=O)[O-])n1CCO [METRONIDAZOLE] | 100% |

System: Prevotella buccae
Assay: Antimicrobial activity against Prevotella buccae assessed as percent susceptible isolates after 48 hrs by agar dilution method
Format: functional, Segatella buccae
Method in brief: as §3

| Structure (SMILES) | Activity |
| --- | --- |
| Cc1ncc([N+](=O)[O-])n1CCO [METRONIDAZOLE] | 100% |

System: Hoylesella oralis
Assay: Antimicrobial activity against Prevotella oralis assessed as percent resistant isolates after 48 hrs by agar dilution method
Format: functional
Method in brief: as §2

| Structure (SMILES) | Activity |
| --- | --- |
| Cc1ncc([N+](=O)[O-])n1CCO [METRONIDAZOLE] | 0% |

System: Fusobacterium mortiferum
Assay: Antimicrobial activity against Fusobacterium mortiferum after 48 hrs by agar dilution method
Format: functional
Method in brief: as §3

| Structure (SMILES) | MIC |
| --- | --- |
| Cc1ncc([N+](=O)[O-])n1CCO [METRONIDAZOLE] | 0.13 µg/mL (≈ 0.76 µM) |

System: Parvimonas micra
Assay: Antimicrobial activity against Peptostreptococcus micros assessed as percent susceptible isolates after 48 hrs by agar dilution method
Format: functional
Method in brief: as §2

| Structure (SMILES) | Activity |
| --- | --- |
| Cc1ncc([N+](=O)[O-])n1CCO [METRONIDAZOLE] | 0% |

System: Peptoniphilus asaccharolyticus
Assay: Antimicrobial activity against Peptoniphilus asaccharolyticus after 48 hrs by agar dilution method
Format: functional
Method in brief: as §3

| Structure (SMILES) | MIC50 | MIC90 |
| --- | --- | --- |
| Cc1ncc([N+](=O)[O-])n1CCO [METRONIDAZOLE] | 1 µg/mL (≈ 5.84 µM) | 1 µg/mL (≈ 5.84 µM) |

System: Finegoldia magna
Assay: Antimicrobial activity against Finegoldia magna after 48 hrs by agar dilution method
Format: functional
Method in brief: as §3

| Structure (SMILES) | MIC | MIC50 | MIC90 |
| --- | --- | --- | --- |
| Cc1ncc([N+](=O)[O-])n1CCO [METRONIDAZOLE] | 0.5 µg/mL (≈ 2.92 µM) | 0.5 µg/mL (≈ 2.92 µM) | 1 µg/mL (≈ 5.84 µM) |

System: Clostridium perfringens
Assay: Antimicrobial activity against Clostridium perfringens after 48 hrs by agar dilution method
Format: functional

| Structure (SMILES) | MIC | MIC50 | MIC90 |
| --- | --- | --- | --- |
| Cc1ncc([N+](=O)[O-])n1CCO [METRONIDAZOLE] | 0.02 µg/mL (≈ 0.117 µM) | 0.03 µg/mL (≈ 0.175 µM) | 0.06 µg/mL (≈ 0.351 µM) |

System: Clostridium perfringens
Assay: Antimicrobial activity against Clostridium perfringens assessed as percent susceptible isolates after 48 hrs by agar dilution method
Format: functional

| Structure (SMILES) | Activity |
| --- | --- |
| Cc1ncc([N+](=O)[O-])n1CCO [METRONIDAZOLE] | 100% |

System: Clostridioides difficile
Assay: Antimicrobial activity against Clostridium difficile after 48 hrs by agar dilution method
Format: functional

| Structure (SMILES) | MIC50 | MIC90 |
| --- | --- | --- |
| Cc1ncc([N+](=O)[O-])n1CCO [METRONIDAZOLE] | 1 µg/mL (≈ 5.84 µM) | 1 µg/mL (≈ 5.84 µM) |

System: Actinomyces israelii
Assay: Antimicrobial activity against Actinomyces israelii after 48 hrs by agar dilution method
Format: functional
Method in brief: as §1

| Structure (SMILES) | MIC50 | MIC90 |
| --- | --- | --- |
| Cc1ncc([N+](=O)[O-])n1CCO [METRONIDAZOLE] | 16 µg/mL (≈ 93.5 µM) | > 128 µg/mL |

System: Schaalia meyeri
Assay: Antimicrobial activity against Actinomyces meyeri after 48 hrs by agar dilution method
Format: functional
Method in brief: as §1

| Structure (SMILES) | MIC50 | MIC90 |
| --- | --- | --- |
| Cc1ncc([N+](=O)[O-])n1CCO [METRONIDAZOLE] | 16 µg/mL (≈ 93.5 µM) | > 128 µg/mL |

System: Bifidobacterium adolescentis
Assay: Antimicrobial activity against Bifidobacterium adolescentis after 48 hrs by agar dilution method
Format: functional
Method in brief: as §1

| Structure (SMILES) | MIC50 | MIC90 |
| --- | --- | --- |
| Cc1ncc([N+](=O)[O-])n1CCO [METRONIDAZOLE] | 16 µg/mL (≈ 93.5 µM) | > 128 µg/mL |

System: Eggerthella lenta
Assay: Antimicrobial activity against Eubacterium lentum assessed as percent susceptible isolates after 48 hrs by agar dilution method
Format: functional
Method in brief: as §3

| Structure (SMILES) | Activity |
| --- | --- |
| Cc1ncc([N+](=O)[O-])n1CCO [METRONIDAZOLE] | 46% |

System: Eubacterium sp.
Assay: Antimicrobial activity against Eubacterium sp. after 48 hrs by agar dilution method
Format: functional
Method in brief: as §3

| Structure (SMILES) | MIC50 | MIC90 |
| --- | --- | --- |
| Cc1ncc([N+](=O)[O-])n1CCO [METRONIDAZOLE] | 16 µg/mL (≈ 93.5 µM) | > 128 µg/mL |
